# CTSL1 counter – blocks F. hepatica cathepsin L1 in PFM18AAP counter-screen | recombinant F. hepatica cathepsin L1, Z-Leu-Arg-MCA fluorescence | 300,000 tested, 0.49% active | inhibition, % at 5.96 µM | AID 1906;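 active means inhibition above the mean of all tested compounds plus 3 SD, set per screening campaign, cut at about 17% in these data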;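 further: 0% = plate median of test compound wells and 100% = 1 µM Z-Phe-Ala-diazomethylketone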
# CHOP inh – inhibitors of CHOP induction in ER stress response; CHO-K1 CHOP-promoter luciferase, tunicamycin-induced, 15-18 h; inhibition, % at 10 µM; 220,000 tested, 3.8% active;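 active means compounds that reduced the stress-induced luciferase reporter signal by more than about 70% of percent inhibition, limit read from the data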;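 further: 0% = tunicamycin plus vehicle and 100% = wells without tunicamycin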
# UCH37 DUB inh – human UCH37 deubiquitinating enzyme inhibition; 330,000 tested, 0.33% active; AID 588478; purified proteasome/UCH37, Ub-AMC cleavage fluorescence; Q9Y5K5; inhibition, % (test concentration not listed);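 active means mean inhibition over replicate wells above about 20%, limit read from the data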;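 further: 0% = compound-free wells with enzyme and 100% = wells lacking proteasome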
# Target sequence (Q9Y5K5 whole entry, looked up): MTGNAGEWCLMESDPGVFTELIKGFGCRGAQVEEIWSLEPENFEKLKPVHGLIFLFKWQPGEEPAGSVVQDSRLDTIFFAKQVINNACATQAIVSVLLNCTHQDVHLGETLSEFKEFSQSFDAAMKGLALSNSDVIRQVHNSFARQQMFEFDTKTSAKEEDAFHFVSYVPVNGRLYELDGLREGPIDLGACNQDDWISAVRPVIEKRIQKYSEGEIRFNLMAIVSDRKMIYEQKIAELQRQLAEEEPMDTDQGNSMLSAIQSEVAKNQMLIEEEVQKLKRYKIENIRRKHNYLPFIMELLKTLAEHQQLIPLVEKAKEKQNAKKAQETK
#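 Material: human UCH37 enzyme supplied as purified proteasome complex. Measure: % inhibition of Ub-AMC cleavage fluorescence. Medium: pH 7.4 Tris-HCl (50 mM) with ovalbumin, ATP-MgCl2, DTT. Times: 30 min preincubation with enzyme, 25 min cleavage at room temperature. Detection: AMC fluorescence intensity at 355/460 nm.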
# XBP1 UPR activ – activators of adaptive arm of unfolded protein response (XBP1). CHO-XBP1 luciferase reporter, IRE1-XBP1 UPR activation, luminescence; percent of tunicamycin response, DMSO as zero. activation, % at 20 µM. 330,000 tested, 0.33% active. AID 463104;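 active means versus positive control, 20 µM dose yields 30% or more activation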;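 further: 100% = tunicamycin at 10 µg/mL and 0% = DMSO only wells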
#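 Material: IRE1-XBP1 luciferase reporter CHO line / Quantity: one thousand reporter cells per well / Buffer or medium: F12 with 10% serum / Compound: 20 µM single concentration, DMSO 1% / Times: 6 h treatment, 37 °C / Detection: Steady-Glo luciferase glow luminescence, 10 min after reagent addition / Benchmarks: tunicamycin high, DMSO low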
# CHOP UPR activ – activators of apoptotic arm of unfolded protein response (CHOP) | CHO-CHOP luciferase reporter, UPR activation, luminescence; percent of tunicamycin response over DMSO baseline | 330,000 tested, 0.34% active | activation, % at 10 µM;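 active means at 10 µM dose, activation of 40% or more, normalized to positive control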;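 further: 100% = tunicamycin at 10 µg/mL and 0% = DMSO alone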
#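 Material: CHO-CHOP cells, stable luciferase reporter of PERK-eIF2a-CHOP signalling; quantity: 500 reporter cells seeded per well; buffer or medium: F12 medium containing 10% fetal bovine serum; compound: one dose, 10 µM in 0.5% DMSO; incubation: 6 h compound treatment, 37 °C; measured by: Steady-Glo luciferase luminescence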
# UPR XBP1 confirm – confirmation of adaptive unfolded protein response (XBP1) activators; shares compounds with XBP1 UPR activ; CHO-XBP1 IRE1-XBP1 luciferase reporter, luminescence; activation, % at 20 µM; 1,000 tested, 63% active;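 active means reporter signal at least 30% of the positive control's activation in two or more of four replicate wells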;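 further: plate controls were DMSO negative control for no effect and tunicamycin 10 µg/mL positive control for full effect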
# * hit, by the source's call; · = no result given. Shown is part of a subset that was picked to be rich in hits.
SMILES,CTSL1 counter,CHOP inh,UCH37 DUB inh,XBP1 UPR activ,CHOP UPR activ,UPR XBP1 confirm
COc1ccc2cc3cc(C(=O)Nc4ccccc4N4CCN(C)CC4)oc3nc2c1,0,86*,-9,40*,3,13
O=C(CSCc1ccc(Cl)cc1)Nc1ccc(-c2nnc(-c3ccccc3)o2)cc1,1,67,·,107*,28,72*
CN1Cc2c(N3CCOCC3)nc3sc(C(=O)c4ccc(Br)cc4)c(N)c3c2CC1(C)C,1,-10,·,38*,8,63*
Cc1cc(C)n(CCC(=O)NN=Cc2ccc(Cl)c([N+](=O)[O-])c2)n1,·,·,-2,·,·,·
COc1ccc(CNc2oc(COc3ccccc3Cl)nc2C#N)cc1,1,40,5,0,-2,·
Cc1ccc(S(=O)c2snnc2C)cc1 (stereo unspecified),-2,·,1,2,3,·
CCC(=NNc1ccccc1C)c1cnnc(SC)n1,·,·,4,·,·,·
COc1ccc(-c2nn(-c3ccccc3)cc2/C=C/C(=O)OCC(=O)Nc2cccc(C#N)c2)cc1,-12,3,-440,66*,15,97*
O=C(NN=Cc1ccc(O)cc1)c1cncc(Br)c1,·,·,7,·,·,·
O=C(Nc1cc(S(=O)(=O)N2CCOCC2)ccc1Cl)c1cc([N+](=O)[O-])ccc1Cl,·,·,-2,69*,1,24
CCCCN(CC)S(=O)(=O)c1ccc(C(=O)N(CCCN(C)C)c2nc3cc(C)cc(C)c3s2)cc1,-2,87*,3,45*,4,36*
Cc1cccn2c(=O)c3cc(C(=O)NC4CCCCCC4)sc3nc12,3,·,-314,355*,2,97*
COCCCNC(=O)c1c(N)n(N=Cc2cccnc2)c2nc3ccccc3nc12,·,·,-49,·,·,·
S=C(NCCN1CCOCC1)NN=Cc1cccs1,·,·,14,·,·,·
Brc1ccc(C2=Nn3c(nnc3-c3n[nH]c4c3CCC4)SC2)cc1,-1,·,·,37*,1,49*
N/C(=N\c1nc(CSc2ccccn2)cc(=O)[nH]1)Nc1ccc(Cl)cc1Cl,-5,18,-1,32*,-3,32*
CC1(C)Cc2c(c(N3CCOCC3)nc3sc4c(NCc5ccccc5)nnnc4c23)CS1,-2,45,-8,137*,8,14
Cc1ccc(SC(=O)COc2ccccc2C)cc1,-21,75*,4,49*,4,17
CC(=O)Oc1ccc(-c2ccc(C(=O)OCC(=O)N(C)CC(=O)Nc3ccccc3Cl)cc2)cc1,-17,·,0,123*,7,137*
COC(=O)c1c(C)oc2ccc(N(C(=O)Oc3ccccc3)S(=O)(=O)c3ccc(Cl)c([N+](=O)[O-])c3)cc12,-4,83*,1,32*,4,139*
CC(=NNc1cc(N2CCOCC2)nc(C)n1)c1cccc([N+](=O)[O-])c1,·,·,8,·,·,·
COc1ccc(CNCC(O)(c2ccccc2)c2ccc(F)cc2)cc1 (stereo unspecified),-2,·,-1,-1,0,·
CCCCN(CC)S(=O)(=O)c1ccc(C(=O)N=c2sc3cc(NC(C)=O)ccc3n2C)cc1,1,47,·,137*,23,106*
O=C(C[n+]1ccccc1)NN=Cc1ccccc1[N+](=O)[O-],·,·,6,·,·,·
CC(=NNC(=O)c1nnn(-c2nonc2N)c1C)c1ccc(OCc2ccccc2)cc1,·,·,-1,·,·,·
SMILES,CTSL1 counter,CHOP inh,UCH37 DUB inh,XBP1 UPR activ,CHOP UPR activ,UPR XBP1 confirm
CCCN(CC(=O)Nc1cccc(S(N)(=O)=O)c1)CC(=O)Nc1ccc(F)c(F)c1F,-4,0,3,0,2,·
Cc1cc(C)cc(NC(=O)Cn2c(=O)oc3cc(S(=O)(=O)N4CCC(C)CC4)ccc32)c1,-2,72*,8,32*,0,1
COc1cc(C=NNC(=O)C2COc3ccccc3O2)cc(OC)c1OC (stereo unspecified),·,·,-1,·,·,·
COc1ccccc1C(=O)NN=C(C)CC(=O)Nc1ccc(Cl)cn1,·,·,3,·,·,·
CCCCOc1ccc(CNC(=S)NN=Cc2ccc(OC)c(OC)c2)cc1,·,·,5,·,·,·
CC1(C)C[C@H](O)[C@]2(CO)[C@H](O)C[C@]3(C)C(=CCC4[C@@]5(C)CC[C@H](O)C(C)(C)C5CC[C@]43C)[C@@H]2C1 (stereo partly specified),·,·,·,146*,39,73*
Cc1cc(NC(=O)c2cncc(Br)c2)ccc1NC(=O)c1cc2ccccc2o1,1,·,-66,35*,26,81*
CCOC(=O)C1=C(COC(=O)c2sccc2C)NC(=O)NC1C (stereo unspecified),·,·,1,3,-1,·
COCc1cc(C)nc(OCC(=O)NN=Cc2ccc(O)cc2)c1C#N,·,·,4,·,·,·
COc1cc(C(=O)O/N=C(\N)c2ccc([N+](=O)[O-])cc2)cc(OC)c1OC,2,-9,3,3,-1,·
O=C(COC(=O)c1ccc2[nH]c3c(c2c1)CCCC3)Nc1ccccc1Cl,-2,-29,-5,52*,-2,66*
Cc1ccc(-n2nc3c(N4CCC(C(=O)NCCc5cccs5)CC4)nnc(C)c3c2C)cc1,-1,·,·,31*,5,45*
O=C(CC1C[C@H](C(=O)N2CCCCC2)[C@@]2(CCc3ccccc3)c3[nH]c4ccccc4c3CCN2C1=O)NCCC1=CCCCC1 (stereo partly specified),·,·,1,126*,40,93*
Cc1cc(C)c2c(c1)/C(=N/Nc1ccc(S(N)(=O)=O)cc1[N+](=O)[O-])CCC2,6,16,·,76*,16,50*
CC(=NNC(=O)COc1ccc(C)cc1C(C)C)c1cc2ccccc2o1,·,·,3,·,·,·
CN(C)C(=O)CCc1ccc2c3c([nH]c2c1)[C@]1(C)[C@@H](C(=O)N2CCCCC2)C[C@H](CC(=O)NCc2ccco2)C(=O)N1CC3,·,·,1,0,2,·
Cc1cc(C)c2c(c1)SC1=NC(c3ccccc3)(C(F)(F)F)NC(=O)N12 (stereo unspecified),-2,94*,2,46*,38,22
COc1cc2nc(NC(=O)c3ccco3)sc(=O)c2cc1OC,-3,-1,-15,0,-1,·
CC(=NNC(=O)CN(c1ccccc1Br)S(C)(=O)=O)c1ccc2c(c1)OCCO2,·,·,1,·,·,·
CCC(=O)Nc1cccc(C(=O)/C=C/c2ccc(F)cc2)c1,1,-185,5,35*,9,53*
CC(C)N(C(=O)[C@H]1C[C@H](CC(=O)NCc2cccc(C(F)(F)F)c2)C(=O)N2CCc3c([nH]c4ccc(Cl)cc34)[C@]12C)C(C)C,·,·,-3,55*,9,70*
Cc1c(-c2ccc(/C=N/NC(=O)C(=O)Nc3ccccc3F)o2)cccc1[N+](=O)[O-],-5,-9,·,73*,18,7

# Assay outcomes from PubChem BioAssay.
